Data reported in ChEMBL document CHEMBL4513216, “Probing the Open Global Health Chemical Diversity Library for Multistage-Active Starting Points for Next-Generation Antimalarials” (ACS Infect Dis, 2020).

Assay: Toxicity liver stage against HepG2, at 10uM
Type: cell-based
Set-up: test concentration 10 uM, cell line HepG2-A16-CD81EGFP
Conditions: human, HepG2-A16-CD81EGFP cells; read-out: INHIBITION
Procedure, shortened: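 Uninfected HepG2-A16-CD81EGFP cells, 3 × 10^3 per well, 1536-well, plated on prespotted compound at 10 μM final, parasite-free screening media added to match infected plates; puromycin 10 μM positive, DMSO 0.5% negative; run in parallel with 48 h PbLuc assay at 37 °C, 5% CO2; viability by CellTiter-Glo luminescence, normalized to controls.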

**Q.** Which cytotoxicity at 10 µM does the source give for `O[C@]12CCNC[C@H]1CN(c1ncccc1Cl)CC2` here?
**A.** 10.2%

**Q.** Which cytotoxicity at 10 µM does the source give for `CC(C)Nc1ncccc1C(=O)NC1CC(=O)N(CC(F)(F)F)C1` (stereo not given) here?
**A.** -1.54%

**Q.** For `CN(C)S(=O)(=O)N1CC[C@]2(C[C@H](Oc3ncccc3F)CO2)C1`, which cytotoxicity at 10 µM is on record?
**A.** 2.47%

**Q.** With `O=C(Nc1cnccn1)[C@H]1C[C@H]2OCC[C@H]2N(c2ncc(F)cn2)C1` as the compound, how does the cytotoxicity at 10 µM read?
**A.** 16.4%

**Q.** With `O[C@@H]1C[C@@H](c2nc(-c3ccccc3)no2)N(C2CCOCC2)C1` as the compound, how does the cytotoxicity at 10 µM read?
**A.** -1.83%

**Q.** Which cytotoxicity at 10 µM does the source give for `Cn1ccnc1CC1CCCN(C(=O)Nc2cccn(C)c2=O)C1` (stereo not given) here?
**A.** -4.79%

**Q.** For `CC(=O)NCCNC(=O)C1(N2CCCCC2)Cc2ccccc2C1`, which cytotoxicity at 10 µM is on record?
**A.** -6.53%

**Q.** For `Cc1cccc(C(=O)N2CCC3(CC(C(=O)N(C)C(C)C)=NO3)C2)c1` (stereo not given), which cytotoxicity at 10 µM is on record?
**A.** -127%

**Q.** Which cytotoxicity at 10 µM does the source give for `Cc1nc(C)c(C(=O)N2CCN(CCOc3ccccc3C)CC2)o1` here?
**A.** 1.72%

**Q.** With `Cc1nsc(N2CCN(C(=O)Nc3cccc(C#N)c3)CC2)n1` as the compound, how does the cytotoxicity at 10 µM read?
**A.** -18.7%

**Q.** For `CC(C)CC(C)N(C)C(=O)CCn1cccn1` (stereo not given), which cytotoxicity at 10 µM is on record?
**A.** 0.395%

**Q.** For `Cc1noc(C)c1CNC(=O)C(C)Oc1ccccc1F` (stereo not given), which cytotoxicity at 10 µM is on record?
**A.** 3%

**Q.** For `COC(=O)CNc1ccc(-c2nc(Cc3ccc(OC)cc3)no2)cn1`, which cytotoxicity at 10 µM is on record?
**A.** 1.06%

**Q.** With `CN1CCOC(CNCc2coc(-c3ccc(Cl)cc3)n2)C1` (stereo not given) as the compound, how does the cytotoxicity at 10 µM read?
**A.** -9.99%

**Q.** Which cytotoxicity at 10 µM does the source give for `CN1CCC(N(C)C(=O)c2cnn(-c3cc(F)ccc3F)c2N)CC1` here?
**A.** -8.47%

**Q.** With `CC(C)SCC(=O)N1Cc2cnc(-c3ccccc3)nc2C1` as the compound, how does the cytotoxicity at 10 µM read?
**A.** 1.2%

**Q.** Which cytotoxicity at 10 µM does the source give for `N#Cc1ccc(C2CC(=O)Nc3c2cnn3C2CCCC2)cc1` (stereo not given) here?
**A.** 13.2%

**Q.** With `O=C(CCc1ccccc1F)NC1CCCN(c2ccccn2)C1` (stereo not given) as the compound, how does the cytotoxicity at 10 µM read?
**A.** 2.21%

**Q.** With `CCc1nnc2n1CCN(Cc1csc(-c3ccccc3F)n1)C2` as the compound, how does the cytotoxicity at 10 µM read?
**A.** -4.49%

**Q.** Which cytotoxicity at 10 µM does the source give for `Cc1nc(NC(=O)N2CCCC(C(C)(C)O)C2)nn1C` (stereo not given) here?
**A.** 13.5%

**Q.** With `O=C(CCN1C(=O)CCC1=O)Nc1ccc(OCC(F)(F)F)nc1` as the compound, how does the cytotoxicity at 10 µM read?
**A.** -13.4%

**Q.** With `CC1CN(c2ccc(CNC(=O)NCCO)cn2)CCO1` (stereo not given) as the compound, how does the cytotoxicity at 10 µM read?
**A.** 6.15%

**Q.** For `c1ccc2c(c1)CCN(c1nc(-c3ccncc3)nc3c1CCNC3)C2`, which cytotoxicity at 10 µM is on record?
**A.** 37.3%

**Q.** With `COCCO[C@@H]1CCN(C(=O)c2ccc(C)o2)[C@@H]1Cc1cnn(C)c1` as the compound, how does the cytotoxicity at 10 µM read?
**A.** -12.8%

**Q.** For `c1cnc(N2CCOC3(COCCN(Cc4cc[nH]n4)C3)C2)nc1` (stereo not given), which cytotoxicity at 10 µM is on record?
**A.** 11.8%

**Q.** For `c1ccc(CNCC2Cn3nncc3CO2)nc1` (stereo not given), which cytotoxicity at 10 µM is on record?
**A.** 4.93%

**Q.** For `CCOc1ncccc1C(=O)N1CC=C(c2ccc(O)cc2)CC1`, which cytotoxicity at 10 µM is on record?
**A.** 8.02%

**Q.** For `Cc1cc(C)nc(N2CCOC(C)(C(=O)N(C)C)C2)n1` (stereo not given), which cytotoxicity at 10 µM is on record?
**A.** -3.04%

**Q.** Which cytotoxicity at 10 µM does the source give for `CCc1nnc(N2C[C@@H](NC(C)=O)[C@H](c3ccc(C)o3)C2)s1` here?
**A.** -54.5%

**Q.** For `Cc1ccc(S(=O)(=O)N2C[C@H](C3CC3)[C@@H](N)C2)cc1F`, which cytotoxicity at 10 µM is on record?
**A.** -3.25%

**Q.** With `CC(=O)N1CCC(C)(c2cc(C(=O)NCC3CC3)nc(C)n2)CC1` as the compound, how does the cytotoxicity at 10 µM read?
**A.** 2.87%

**Q.** With `COCC1COCCC12CCN(C(=O)COc1ccccc1)CC2` (stereo not given) as the compound, how does the cytotoxicity at 10 µM read?
**A.** -1.69%

**Q.** With `Cc1nc(N(C)C)nc2c1COCC21CCN(C(=O)NCC(C)C)C1` (stereo not given) as the compound, how does the cytotoxicity at 10 µM read?
**A.** 7.63%

**Q.** Which cytotoxicity at 10 µM does the source give for `COc1ccc(NC(=O)N(CCO)Cc2ccsc2)cc1` here?
**A.** 1.37%

**Q.** For `CCOc1ncccc1NC(=O)N1CCN(CC(=O)NC)CC1`, which cytotoxicity at 10 µM is on record?
**A.** -2.66%

**Q.** Which cytotoxicity at 10 µM does the source give for `CC(C)NC(=O)N1CCC2(CCCO2)C1` (stereo not given) here?
**A.** 3.14%

**Q.** With `CSc1ccc(CN(C(=O)c2cc(C)[nH]c(=O)c2)C2CC2)cc1` as the compound, how does the cytotoxicity at 10 µM read?
**A.** -49.5%

**Q.** For `NC(=O)CCCNC(=O)Cc1cccc(I)c1`, which cytotoxicity at 10 µM is on record?
**A.** -3.71%

**Q.** Which cytotoxicity at 10 µM does the source give for `CC(C)NC(=O)N1CCC2(COCc3cnc(-c4cccnc4)nc32)C1` (stereo not given) here?
**A.** 1.77%

**Q.** Which cytotoxicity at 10 µM does the source give for `Cc1cccc2[nH]c(COCC(=O)N3CCCn4cncc4C3)nc12` here?
**A.** 2.03%

**Q.** For `CCNC(=O)N(CCCO)C1CCCc2ccccc21` (stereo not given), which cytotoxicity at 10 µM is on record?
**A.** -11%

**Q.** Which cytotoxicity at 10 µM does the source give for `CS(=O)(=O)CCNC1CCCN(Cc2noc(C3CC3)n2)C1` (stereo not given) here?
**A.** -1.38%

**Q.** For `Cc1cc(C(=O)NCC(c2ccccc2Cl)N2CCOCC2)on1` (stereo not given), which cytotoxicity at 10 µM is on record?
**A.** 2.62%

**Q.** Which cytotoxicity at 10 µM does the source give for `COc1cc(CNC2CCN(c3ccccc3)C2)cc(OC)c1OC` (stereo not given) here?
**A.** 3.96%

**Q.** With `O=C(CCNC(=O)c1ccoc1)Nc1cc(F)ccc1F` as the compound, how does the cytotoxicity at 10 µM read?
**A.** -12.8%
